# Key:
# [1] = target: T1, Glutamate receptor ionotropic, NMDA 2B (Rattus norvegicus, UniProt Q00960); assay: Binding affinity to NMDAR NR2B in Sprague-Dawley rat brain thalamus; type: tissue-based
# Method in brief: (§1)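 Saturation binding on mounted rat brain tissue sections. Sections were pre-incubated twice for 10 min at r.t. in 50 mM Tris-HCl pH 7.4 with 10 mM EDTA, then exposed to free [18F] ligand at 0.15–48 nM. Washes were 5, 5 and 15 min in 50 mM Tris-HCl pH 7.4 at 4 °C, followed by a cold distilled-water dip and drying on a hot plate. Autoradiographic optical densities (DLU/mm²) were converted with spiked brain-homogenate standards. Specific binding was taken as total minus nonspecific for each region. Kd and Bmax were obtained from Scatchard plots.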
# [2] = system: Cerebellum; assay: Drug uptake in Sprague-Dawley rat cerebellum at 8 nM after 90 mins by autoradiography analysis; type: ADME, tissue-based; settings: 1.5 h, 0.008 µM
# [3] = Lipophilicity, log D of the compound in octanol-[…] at 10 uM after 40 mins by shake flask method; type: physicochemical
# Method in brief: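 Shake-flask method. Tubes held 1 mL octanol and 1 mL […] buffer plus [18F] tracer, were stirred for 40 min and centrifuged for 5 min. Two 100 µL aliquots from each phase were gamma-counted. logD7.4 was calculated from the ratio of octanol to aqueous radioactivity. Four tubes were used.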
# [4] = target: T1, Glutamate receptor ionotropic, NMDA 2B; assay: Binding affinity to NMDAR NR2B in Sprague-Dawley rat brain olfactory tubercle; type: tissue-based; method in brief: as §1
# [5] = system: Hippocampus; assay: Drug uptake in Sprague-Dawley rat hippocampus at 8 nM after 90 mins by autoradiography analysis; type: ADME, tissue-based; settings: 1.5 h, 0.008 µM
# [6] = system: Cortex; assay: Drug uptake in Sprague-Dawley rat cortex at 8 nM after 90 mins by autoradiography analysis; type: ADME, tissue-based; settings: 1.5 h, 0.008 µM
# [7] = system: Striatum; assay: Binding to Sprague-Dawley rat striatum sections at 8 nM after 90 mins by autoradiography analysis; settings: in vitro, 1.5 h, 0.008 µM
# [8] = target: T1, Glutamate receptor ionotropic, NMDA 2B; assay: Binding affinity to NMDAR NR2B in Sprague-Dawley rat brain cortex; type: tissue-based; method in brief: as §1
# [9] = target: T1, Glutamate receptor ionotropic, NMDA 2B; assay: Binding affinity to NMDAR NR2B in Sprague-Dawley rat brain striatum; type: tissue-based; method in brief: as §1
# [10] = target: T1, Glutamate receptor ionotropic, NMDA 2B; assay: Binding affinity to NMDAR NR2B in Sprague-Dawley rat brain hippocampus; type: tissue-based; method in brief: as §1
# [11] = system: Nucleic Acid; assay: Ratio of drug uptake in […] in Sprague-Dawley rat at 8 nM after 90 mins by autoradiography analysis; type: ADME, tissue-based; settings: 1.5 h, 0.008 µM
# [12] = system: Thalamus; assay: Drug uptake in Sprague-Dawley rat thalamus at 8 nM after 90 mins by autoradiography analysis; type: ADME, tissue-based; settings: 1.5 h, 0.008 µM
# [13] = Drug uptake in Sprague-Dawley rat olfactory tubercle at 8 nM after 90 mins by autoradiography analysis; type: ADME, tissue-based; settings: 1.5 h, 0.008 µM
# [14] = Drug uptake in Sprague-Dawley rat forebrain at 8 nM after 90 mins by autoradiography analysis; settings: 1.5 h, 0.008 µM
# [15] = system: Brain; assay: Drug uptake in Sprague-Dawley rat brain at 8 nM after 90 mins by autoradiography analysis in presence of 10 uM Ro 256981; type: ADME, tissue-based; settings: 1.5 h, 0.008 µM
# [16] = target: Glutamate receptor ionotropic, NMDA 2B (Rattus norvegicus) (UniProt Q00960); assay: Ratio of Bmax to Kd at NMDAR NR2B in Sprague-Dawley rat brain striatum; type: tissue-based; settings: tested as the 18F-labelled form
# Method in brief: (§2)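 Bmax/Kd ratio for each brain region. Bmax and Kd came from Scatchard analysis of specific autoradiographic binding on rat brain sections. Free [18F] ligand ran from 0.15 to 48 nM, with Tris-HCl pH 7.4 pre-incubation and cold washes. Radioactivity was calibrated against spiked tissue-homogenate standards.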
# [17] = target: Glutamate receptor ionotropic, NMDA 2B (Rattus norvegicus) (UniProt Q00960); assay: Ratio of Bmax to Kd at NMDAR NR2B in Sprague-Dawley rat brain cortex; settings: tested as the 18F-labelled form; method in brief: as §2
# [18] = target: Glutamate receptor ionotropic, NMDA 2B (Rattus norvegicus) (UniProt Q00960); assay: Ratio of Bmax to Kd at NMDAR NR2B in Sprague-Dawley rat brain olfactory tubercle; type: tissue-based; settings: tested as the 18F-labelled form; method in brief: as §2
# [19] = target: Glutamate receptor ionotropic, NMDA 2B (Rattus norvegicus) (UniProt Q00960); assay: Binding affinity to NMDAR NR2B in Sprague-Dawley rat brain hippocampus assessed per mg of protein; type: tissue-based; settings: tested as the 18F-labelled form; method in brief: as §1
# [20] = target: Glutamate receptor ionotropic, NMDA 2B (Rattus norvegicus) (UniProt Q00960); assay: Binding affinity to NMDAR NR2B in Sprague-Dawley rat brain striatum assessed per mg of protein; type: tissue-based; settings: tested as the 18F-labelled form; method in brief: as §1
# [21] = target: Glutamate receptor ionotropic, NMDA 2B (Rattus norvegicus) (UniProt Q00960); assay: Binding affinity to NMDAR NR2B in Sprague-Dawley rat brain thalamus assessed per mg of protein; type: tissue-based; settings: tested as the 18F-labelled form; method in brief: as §1
# [22] = target: Glutamate receptor ionotropic, NMDA 2B (Rattus norvegicus) (UniProt Q00960); assay: Ratio of Bmax to Kd at NMDAR NR2B in Sprague-Dawley rat brain thalamus; type: tissue-based; settings: tested as the 18F-labelled form; method in brief: as §2
# [23] = target: Glutamate receptor ionotropic, NMDA 2B (Rattus norvegicus) (UniProt Q00960); assay: Binding affinity to NMDAR NR2B in Sprague-Dawley rat brain olfactory tubercle assessed per mg of protein; type: tissue-based; settings: tested as the 18F-labelled form; method in brief: as §1
# [24] = target: Glutamate receptor ionotropic, NMDA 2B (Rattus norvegicus) (UniProt Q00960); assay: Binding affinity to NMDAR NR2B in Sprague-Dawley rat brain cortex assessed per mg of protein; type: tissue-based; settings: tested as the 18F-labelled form; method in brief: as §1
# [25] = target: Glutamate receptor ionotropic, NMDA 2B (Rattus norvegicus) (UniProt Q00960); assay: Ratio of Bmax to Kd at NMDAR NR2B in Sprague-Dawley rat brain hippocampus; type: tissue-based; settings: tested as the 18F-labelled form; method in brief: as §2
# T1 sequence (Q00960 whole entry): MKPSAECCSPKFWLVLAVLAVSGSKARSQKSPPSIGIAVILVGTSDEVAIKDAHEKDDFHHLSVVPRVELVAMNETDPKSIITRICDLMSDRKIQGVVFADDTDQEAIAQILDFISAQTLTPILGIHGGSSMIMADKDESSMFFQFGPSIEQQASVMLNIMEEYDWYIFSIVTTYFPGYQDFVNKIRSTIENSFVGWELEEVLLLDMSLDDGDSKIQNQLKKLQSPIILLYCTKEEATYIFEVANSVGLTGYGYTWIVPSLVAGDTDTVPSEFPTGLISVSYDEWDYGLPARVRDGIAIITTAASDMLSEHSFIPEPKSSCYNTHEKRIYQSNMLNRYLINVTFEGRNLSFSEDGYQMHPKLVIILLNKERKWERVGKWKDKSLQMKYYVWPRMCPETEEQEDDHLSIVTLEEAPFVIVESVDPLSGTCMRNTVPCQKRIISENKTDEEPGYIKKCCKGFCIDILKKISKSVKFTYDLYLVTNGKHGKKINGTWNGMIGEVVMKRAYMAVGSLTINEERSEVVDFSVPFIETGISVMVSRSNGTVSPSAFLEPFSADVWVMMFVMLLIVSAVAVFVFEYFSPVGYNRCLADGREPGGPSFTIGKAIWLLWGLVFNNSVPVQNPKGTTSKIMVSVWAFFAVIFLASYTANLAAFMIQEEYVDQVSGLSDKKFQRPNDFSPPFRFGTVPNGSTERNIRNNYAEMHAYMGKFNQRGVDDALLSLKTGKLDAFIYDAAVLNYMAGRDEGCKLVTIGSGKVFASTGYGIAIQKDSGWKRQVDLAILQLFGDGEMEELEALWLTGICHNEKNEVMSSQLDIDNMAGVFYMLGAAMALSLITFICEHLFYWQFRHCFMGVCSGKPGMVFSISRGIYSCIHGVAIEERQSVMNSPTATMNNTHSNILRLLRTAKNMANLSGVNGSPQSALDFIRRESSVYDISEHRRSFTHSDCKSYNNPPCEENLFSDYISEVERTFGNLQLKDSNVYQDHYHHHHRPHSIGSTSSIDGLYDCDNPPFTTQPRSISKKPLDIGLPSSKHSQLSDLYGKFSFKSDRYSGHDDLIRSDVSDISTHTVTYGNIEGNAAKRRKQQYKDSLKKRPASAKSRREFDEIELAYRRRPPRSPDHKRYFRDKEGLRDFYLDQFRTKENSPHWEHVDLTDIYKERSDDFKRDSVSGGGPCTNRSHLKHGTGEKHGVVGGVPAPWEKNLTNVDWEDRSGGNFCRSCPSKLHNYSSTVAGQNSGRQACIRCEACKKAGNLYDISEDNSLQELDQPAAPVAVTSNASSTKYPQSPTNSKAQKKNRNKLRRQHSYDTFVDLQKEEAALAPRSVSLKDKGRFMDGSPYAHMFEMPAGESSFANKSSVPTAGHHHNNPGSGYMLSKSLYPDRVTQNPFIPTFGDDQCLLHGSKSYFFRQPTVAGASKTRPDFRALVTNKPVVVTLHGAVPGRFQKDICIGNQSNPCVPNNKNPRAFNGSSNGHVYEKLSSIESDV
# Glutamate receptor ionotropic, NMDA 2B (Rattus norvegicus), sequence (Q00960 27-1482 limits assumed): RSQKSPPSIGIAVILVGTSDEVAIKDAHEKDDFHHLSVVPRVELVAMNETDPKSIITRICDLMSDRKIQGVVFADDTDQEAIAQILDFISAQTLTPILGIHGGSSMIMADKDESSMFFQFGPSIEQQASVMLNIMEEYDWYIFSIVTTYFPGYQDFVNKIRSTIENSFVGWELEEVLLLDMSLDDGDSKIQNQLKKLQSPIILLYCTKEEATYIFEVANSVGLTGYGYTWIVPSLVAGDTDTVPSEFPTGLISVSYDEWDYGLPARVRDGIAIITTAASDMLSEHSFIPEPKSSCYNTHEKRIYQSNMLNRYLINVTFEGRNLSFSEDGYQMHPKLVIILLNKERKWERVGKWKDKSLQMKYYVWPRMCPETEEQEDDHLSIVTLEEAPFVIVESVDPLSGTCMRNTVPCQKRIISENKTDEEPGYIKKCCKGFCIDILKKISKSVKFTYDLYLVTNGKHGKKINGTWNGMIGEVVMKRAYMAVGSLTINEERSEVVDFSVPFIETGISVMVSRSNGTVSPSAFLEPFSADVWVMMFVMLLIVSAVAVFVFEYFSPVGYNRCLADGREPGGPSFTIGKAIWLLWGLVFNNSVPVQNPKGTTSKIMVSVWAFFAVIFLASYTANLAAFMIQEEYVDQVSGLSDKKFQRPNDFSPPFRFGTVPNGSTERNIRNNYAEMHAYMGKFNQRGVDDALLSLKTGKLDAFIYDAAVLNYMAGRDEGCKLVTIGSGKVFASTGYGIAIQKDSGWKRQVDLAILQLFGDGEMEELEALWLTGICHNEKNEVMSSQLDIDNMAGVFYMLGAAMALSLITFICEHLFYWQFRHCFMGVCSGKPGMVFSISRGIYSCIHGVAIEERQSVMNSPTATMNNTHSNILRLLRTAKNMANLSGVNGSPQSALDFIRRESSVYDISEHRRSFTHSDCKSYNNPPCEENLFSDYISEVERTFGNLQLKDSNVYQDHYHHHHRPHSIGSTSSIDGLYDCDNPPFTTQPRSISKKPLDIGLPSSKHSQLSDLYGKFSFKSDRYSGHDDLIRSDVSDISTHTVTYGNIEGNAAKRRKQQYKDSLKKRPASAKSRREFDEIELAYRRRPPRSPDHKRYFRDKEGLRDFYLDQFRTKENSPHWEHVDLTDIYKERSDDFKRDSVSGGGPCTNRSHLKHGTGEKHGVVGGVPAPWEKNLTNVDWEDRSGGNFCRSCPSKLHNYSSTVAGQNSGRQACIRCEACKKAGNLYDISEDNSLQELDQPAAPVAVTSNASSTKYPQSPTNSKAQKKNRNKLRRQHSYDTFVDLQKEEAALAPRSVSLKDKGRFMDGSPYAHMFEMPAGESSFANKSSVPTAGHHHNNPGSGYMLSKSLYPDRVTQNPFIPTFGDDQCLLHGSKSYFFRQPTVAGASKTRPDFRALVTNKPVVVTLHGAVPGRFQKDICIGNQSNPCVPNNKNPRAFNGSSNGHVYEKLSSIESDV
Kd [1] [nM],Drug uptake [2],"logD at 40 min, 10 µM [3]",Kd [4] [nM],Drug uptake [5] [%],Drug uptake [6],Drug uptake [7],Kd [8] [nM],Kd [9] [nM],Kd [10] [nM],Ratio [11],Drug uptake [12] [%],Drug uptake [13],Drug uptake [14],Drug uptake [15],Ratio [16],Ratio [17],Ratio [18],Bmax [19] [pmol],Bmax [20] [pmol],SMILES,also measured
15.2,Not Active,2.8,5.9,91,Active,Active,9.8,9.3,9.1,12.1,76,Not Active,Active,Not Active,–,–,–,–,–,Cc1ccc(COC(=O)N2CC[C@H](CNc3ncccn3)[C@H]([18F])C2)cc1 (racemic),–
5.4,Not Active,2.66,1.9,84,Active,Active,3.2,5.1,7.1,6.4,62,Not Active,Active,Not Active,–,–,–,–,–,Cc1ccc(COC(=O)N2CC[C@@H](CNc3ncccn3)[C@H]([18F])C2)cc1 (racemic),–
–,–,–,–,–,–,–,–,–,–,–,–,–,–,–,21,25,37,1.58,1.05,Cc1ccc(COC(=O)N2CC[C@@H](CNc3ncccn3)[C@H](F)C2)cc1 (racemic),Bmax [21]: 0.86 pmol; Ratio [22]: 17; Bmax [23]: 0.69 pmol; Bmax [24]: 0.77 pmol; Ratio [25]: 22
–,–,–,–,–,–,–,–,–,–,–,–,–,–,–,15,15,18,1.65,1.41,Cc1ccc(COC(=O)N2CC[C@H](CNc3ncccn3)[C@H](F)C2)cc1 (racemic),Bmax [21]: 1.12 pmol; Ratio [22]: 8; Bmax [23]: 1.05 pmol; Bmax [24]: 1.5 pmol; Ratio [25]: 19

# Source: ChEMBL document CHEMBL2034845, “Synthesis and in vitro characterization of trans- and cis-[(18)F]-4-methylbenzyl 4-[(pyrimidin-2-ylamino)methyl]-3-fluoropiperidine-1-carboxylates as new potential PET radiotracer candidates for the NR2B subtype N-methyl-D-aspartate receptor” (Eur J Med Chem, 2012)
